# Experimental data reported in ChEMBL document CHEMBL1142489, “Tetrahydrolipstatin analogues as modulators of endocannabinoid 2-arachidonoylglycerol metabolism” (J Med Chem, 2008).
# How the values were obtained:
# Cannabinoid receptor 1 = Cannabinoid receptor 1 (Homo sapiens, UniProt P21554); test: Displacement of [3H]CP-55940 from human recombinant CB1 receptor expressed in HEK293 cells by scintillation counting; assay type: cell-based
# [1] = Selectivity ratio of IC50 for human recombinant DAGLalpha over IC50 for rat brain membrane FAAH
# [2] = Selectivity ratio of IC50 for human recombinant DAGLalpha over IC50 for african green monkey MAGL
# Homo sapiens [3] = species: Homo sapiens; test: Selectivity ratio of IC50 for human recombinant DAGLalpha over Ki for human recombinant CB2 receptor
# [4] = target: T1, Fatty-acid amide hydrolase 1 (Rattus norvegicus, UniProt P97612); test: Inhibition of FAAH-mediated [14C]anandamide hydrolysis in rat brain membrane; assay type: cell membranes
# T1 sequence (P97612 whole entry): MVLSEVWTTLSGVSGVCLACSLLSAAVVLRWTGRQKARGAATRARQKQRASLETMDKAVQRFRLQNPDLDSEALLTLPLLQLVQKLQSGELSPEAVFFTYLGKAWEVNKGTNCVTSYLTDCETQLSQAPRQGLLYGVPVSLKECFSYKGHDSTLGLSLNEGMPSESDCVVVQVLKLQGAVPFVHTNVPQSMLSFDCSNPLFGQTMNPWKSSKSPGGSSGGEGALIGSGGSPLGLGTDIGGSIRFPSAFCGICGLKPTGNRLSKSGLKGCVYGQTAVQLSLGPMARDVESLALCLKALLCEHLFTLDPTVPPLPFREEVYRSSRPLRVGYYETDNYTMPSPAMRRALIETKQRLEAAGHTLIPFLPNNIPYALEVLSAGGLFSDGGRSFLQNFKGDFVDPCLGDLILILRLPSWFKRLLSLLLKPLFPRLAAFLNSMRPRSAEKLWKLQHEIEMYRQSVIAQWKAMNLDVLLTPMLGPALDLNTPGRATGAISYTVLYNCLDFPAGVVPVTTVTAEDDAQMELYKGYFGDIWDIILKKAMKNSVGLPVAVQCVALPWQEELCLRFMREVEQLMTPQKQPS
# In short: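 The mixture was extracted with 2 volumes of CHCl3/CH3OH 1/1. [14C]ethanolamine in the aqueous phase was measured by scintillation counting.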
# Cannabinoid receptor 2 = Cannabinoid receptor 2 (Homo sapiens, UniProt P34972); test: Displacement of [3H]CP-55940 from human recombinant CB2 receptor expressed in HEK293 cells by scintillation counting; assay type: cell-based
# [5] = Inhibition of MAGL-mediated [14C]2-arachidonoyl glycerol hydrolysis to [3H]arachidonic acid in african green monkey COS cell cytosolic fraction by scintillation counting; assay type: cell-based, Chlorocebus aethiops; conditions: in the assay text read “[3H]2-arachidonoyl glycerol” for “[14C]2-arachidonoyl glycerol”
# In short: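 The 10000g cytosolic fraction of COS-7 cells, taken as the MAGL source, was incubated with 2-[3H]arachidonoylglycerol (1.0 mCi/mmol, 25 µM) in 50 mM Tris-HCl, pH 7.0, for 20 min at 37 °C. Products were separated by TLC. [3H]arachidonic acid was quantified by scintillation counting as the measure of activity.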
# [6] = target: T2, Diacylglycerol lipase-alpha (Homo sapiens, UniProt Q9Y4D2); test: Inhibition of human recombinant DAGL-alpha-mediated sn-1-[14C]oleoyl-2-arachidonoyl-glycerol hydrolysis to 2-AG overexpressed in african green monkey COS7 cell membrane by scintillation counting; assay type: cell membranes, COS-7
# T2 sequence (Q9Y4D2 whole entry): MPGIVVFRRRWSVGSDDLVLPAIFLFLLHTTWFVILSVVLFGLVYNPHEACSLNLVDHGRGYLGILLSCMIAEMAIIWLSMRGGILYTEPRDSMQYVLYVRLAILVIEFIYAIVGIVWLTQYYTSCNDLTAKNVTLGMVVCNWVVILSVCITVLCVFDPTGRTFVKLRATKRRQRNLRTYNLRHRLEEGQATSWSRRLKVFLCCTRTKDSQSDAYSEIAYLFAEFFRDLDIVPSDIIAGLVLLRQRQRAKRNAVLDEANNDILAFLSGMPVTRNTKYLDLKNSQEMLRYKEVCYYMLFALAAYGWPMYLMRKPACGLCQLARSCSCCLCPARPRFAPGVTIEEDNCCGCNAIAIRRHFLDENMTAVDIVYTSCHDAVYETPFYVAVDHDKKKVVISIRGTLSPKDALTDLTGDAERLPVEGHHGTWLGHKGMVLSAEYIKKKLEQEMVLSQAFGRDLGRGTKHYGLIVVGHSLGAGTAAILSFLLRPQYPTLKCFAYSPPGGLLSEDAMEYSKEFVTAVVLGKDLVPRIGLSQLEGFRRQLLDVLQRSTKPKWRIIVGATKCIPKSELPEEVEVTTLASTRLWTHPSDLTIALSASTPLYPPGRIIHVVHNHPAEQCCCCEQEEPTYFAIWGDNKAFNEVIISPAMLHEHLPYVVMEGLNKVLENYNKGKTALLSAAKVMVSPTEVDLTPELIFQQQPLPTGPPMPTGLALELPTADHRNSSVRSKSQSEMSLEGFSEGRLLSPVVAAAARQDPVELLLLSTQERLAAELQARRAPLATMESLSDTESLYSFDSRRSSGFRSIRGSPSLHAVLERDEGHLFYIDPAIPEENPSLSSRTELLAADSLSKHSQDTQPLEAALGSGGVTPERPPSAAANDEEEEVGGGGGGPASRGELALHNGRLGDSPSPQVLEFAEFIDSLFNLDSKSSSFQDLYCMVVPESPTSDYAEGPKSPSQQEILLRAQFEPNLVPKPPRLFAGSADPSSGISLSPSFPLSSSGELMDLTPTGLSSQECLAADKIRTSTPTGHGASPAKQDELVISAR
# Homo sapiens [7] = species: Homo sapiens; test: Selectivity ratio of IC50 for human recombinant DAGLalpha over Ki for human recombinant CB1 receptor
# [8] = Inhibition of ionomycin-induced stimulation of 2-AG biosynthesis in mouse N18TG2 cells at 1 uM; assay type: functional
# In short: (§1)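 Confluent mouse N18TG2 neuroblastoma cells attached to dishes were incubated for 20 min at 37 °C in medium containing 3 µM ionomycin, with vehicle or test compound. The reaction was stopped with ice-cold methanol and lipids were extracted three times with CHCl₃. Lyophilized lipids were assayed for 2-AG by isotope-dilution LC-MS. Values are % change in 2-AG levels versus vehicle (means ± SEM, N = 3).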
# [9] = Inhibition of ionomycin-induced stimulation of 2-AG biosynthesis in mouse N18TG2 cells at 0.3 uM; assay type: functional; in short: as §1
# [10] = Selectivity ratio of IC50 for african green monkey MAGL over Ki for human recombinant CB1 receptor
# [11] = Selectivity ratio of IC50 for african green monkey MAGL over Ki for human recombinant CB2 receptor
# [12] = Enhancement of ionomycin-induced stimulation of 2-AG biosynthesis in mouse N18TG2 cells at 1.5 uM; assay type: functional; in short: as §1
# [13] = Selectivity ratio of IC50 for african green monkey MAGL over IC50 for human recombinant DAGLalpha
# [14] = Selectivity ratio of IC50 for african green monkey MAGL over IC50 for rat brain membrane FAAH
# Sequence of Cannabinoid receptor 2 (P34972 whole entry): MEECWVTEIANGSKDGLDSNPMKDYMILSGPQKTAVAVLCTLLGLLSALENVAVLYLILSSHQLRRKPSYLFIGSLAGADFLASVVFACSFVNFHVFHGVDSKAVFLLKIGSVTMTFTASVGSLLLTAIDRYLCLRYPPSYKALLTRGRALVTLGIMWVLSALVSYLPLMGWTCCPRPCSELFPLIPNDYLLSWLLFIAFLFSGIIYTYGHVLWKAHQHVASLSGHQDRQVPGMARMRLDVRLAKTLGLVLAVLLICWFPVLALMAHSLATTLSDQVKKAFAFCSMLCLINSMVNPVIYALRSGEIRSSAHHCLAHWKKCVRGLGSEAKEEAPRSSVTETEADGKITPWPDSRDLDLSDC
# Sequence of Cannabinoid receptor 1 (P21554 whole entry): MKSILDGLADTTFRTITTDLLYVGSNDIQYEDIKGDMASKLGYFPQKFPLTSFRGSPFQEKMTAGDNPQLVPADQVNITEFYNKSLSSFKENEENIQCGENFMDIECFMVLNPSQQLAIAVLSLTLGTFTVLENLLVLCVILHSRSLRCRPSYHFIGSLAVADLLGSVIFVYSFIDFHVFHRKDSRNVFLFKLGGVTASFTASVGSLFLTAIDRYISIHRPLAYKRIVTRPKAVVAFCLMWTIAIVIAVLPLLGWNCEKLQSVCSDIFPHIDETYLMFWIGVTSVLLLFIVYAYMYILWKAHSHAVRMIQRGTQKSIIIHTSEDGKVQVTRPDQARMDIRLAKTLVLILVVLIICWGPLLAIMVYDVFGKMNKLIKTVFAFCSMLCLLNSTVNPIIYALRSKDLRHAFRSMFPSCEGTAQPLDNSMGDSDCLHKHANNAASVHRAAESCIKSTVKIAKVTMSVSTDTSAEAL
Compound,Ki (Cannabinoid receptor 1) [µM],IC50 [4] [µM],Ki (Cannabinoid receptor 2) [µM],IC50 [5] [µM],IC50 [6] [µM],also measured
CCCCCCCCCCC[C@@H](C[C@@H]1OC(=O)[C@H]1CCCCCC)OC(=O)[C@@H]1CCC(=O)N1,2.6,> 50,> 10,3.5,0.1,Ratio IC50 [1]: 15; Ratio IC50 [2]: 15; Ratio (Homo sapiens [3]): 15; Ratio (Homo sapiens [7]): 15
CCCCCCCCCCC[C@@H](C[C@@H]1OC(=O)[C@H]1CCCCCC)OC(=O)[C@H](Cc1ccccc1)NC=O,,> 50,,> 10,25,
CCCCCCCCCCC[C@@H](C[C@@H]1OC(=O)[C@H]1CCCCCC)OC(=O)CCC(C)C,,10.4,,> 10,> 25,
CCCCCCCCCCC[C@@H](C[C@@H]1OC(=O)[C@H]1CCCCCC)OC(=O)[C@@H](NC=O)C(C)C,5.7,> 50,> 10,> 10,0.035,Ratio IC50 [1]: 23; Ratio IC50 [2]: 23; Ratio (Homo sapiens [3]): 23; Ratio (Homo sapiens [7]): 23
CCCCCCCCCCC[C@@H](C[C@@H]1OC(=O)[C@H]1CCCCCC)OC(=O)[C@H](CC(C)C)NC=O [ORLISTAT],2.5,,> 10,> 10,,inhibition at 1 µM [8]: 79.8%
CCCCCCCCCCC[C@@H](C[C@@H]1OC(=O)[C@H]1CCCCCC)OC(=O)[C@@H](N)Cc1ccccc1,,> 50,,> 10,25,
CCCCCCCCCCC[C@@H](C[C@@H]1OC(=O)[C@H]1CCCCCC)OC(=O)[C@H](C)NC=O,3.1,> 50,> 10,1,0.043,Ratio IC50 [1]: 23; Ratio IC50 [2]: 23; Ratio (Homo sapiens [3]): 23; Ratio (Homo sapiens [7]): 23
CCCCCCCCCCC[C@@H](C[C@@H]1OC(=O)[C@H]1CCCCCC)OC(=O)[C@H](Cc1ccccc1)NC(=O)OCc1ccccc1,,> 50,,> 10,> 25,
CCCCCCCCCCC[C@@H](C[C@@H]1OC(=O)[C@H]1CCCCCC)OC(=O)[C@@H](CC(C)C)NC=O,,,,> 10,,
CCCCCCCCCCC[C@@H](C[C@@H]1OC(=O)[C@H]1CCCCCC)OC(=O)CCNC=O,1.9,> 50,6.4,0.4,0.6,
CCCCCCCCCCC[C@@H](C[C@@H]1OC(=O)[C@H]1CCCCCC)OC(=O)CNC(C)=O,2.3,> 50,> 10,1.7,0.8,
CCCCCCCCCCC[C@@H](C[C@@H]1OC(=O)[C@H]1CCCCCC)OC(=O)[C@@H](NC=O)[C@@H](C)CC,6,> 50,> 10,> 10,0.016,Ratio IC50 [1]: 23; Ratio IC50 [2]: 23; Ratio (Homo sapiens [3]): 23; inhibition at 0.3 µM [9]: 57.3%; Ratio (Homo sapiens [7]): 23
CCCCCCCCCCC[C@@H](C[C@@H]1OC(=O)[C@H]1CCCCCC)OC(=O)[C@H](CC(C)C)NC(=O)OCc1ccccc1,,> 50,,> 10,> 25,
CCCCCCCCCCC[C@@H](C[C@@H]1OC(=O)[C@H]1CCCCCC)OC(=O)[C@@H](CC(C)C)NC(=O)OCc1ccccc1,,> 50,,> 10,> 25,
CCCCCCCCCCC[C@@H](C[C@@H]1OC(=O)[C@H]1CCCCCC)OC(=O)CNC=O,> 10,3,> 10,0.41,2.8,Ratio [10]: 7; Ratio [11]: 7; Activity [12]: 55%; Ratio IC50 [13]: 7; Ratio IC50 [14]: 7
CCCCCCCCCCC[C@@H](C[C@@H]1OC(=O)[C@H]1CCCCCC)OC(=O)CNC(=O)OCc1ccccc1,,> 50,,> 10,> 25,
CCCCCCCCCCC[C@@H](C[C@@H]1OC(=O)[C@H]1CCCCCC)OC(=O)[C@@H]1CCCN1C=O,1.7,3.4,7.4,> 10,1.1,
CCCCCCCCCCC[C@@H](C[C@@H]1OC(=O)[C@H]1CCCCCC)OC(=O)[C@@H](NC(C)=O)C(C)C,8.4,> 50,> 10,> 10,0.46,Ratio IC50 [1]: 15; Ratio IC50 [2]: 15; Ratio (Homo sapiens [3]): 15; Ratio (Homo sapiens [7]): 15
CCCCCCCCCCC[C@@H](C[C@@H]1OC(=O)[C@H]1CCCCCC)OC(=O)[C@H](CC(C)C)NC(=O)OC(C)(C)C,,> 50,,> 10,> 25,
CCCCCCCCCCC[C@@H](C[C@@H]1OC(=O)[C@H]1CCCCCC)OC(=O)[C@@H](N)CC(C)C,,> 50,,> 10,> 25,
CCCCCCCCCCC[C@@H](C[C@@H]1OC(=O)[C@H]1CCCCCC)OC(=O)[C@@H](NC(C)=O)[C@@H](C)CC,8.6,6.6,> 10,> 10,0.43,Ratio IC50 [1]: 15; Ratio IC50 [2]: 15; Ratio (Homo sapiens [3]): 15; Ratio (Homo sapiens [7]): 15
CCCCCCCCCCC[C@H](O)C[C@@H]1OC(=O)[C@H]1CCCCCC,,> 50,,> 10,25,
